Read-outs that look alike come from different tables or passages of the source. Marks after values point to notes of the source that are not given here. Blank lines part the entries; values can stand above or below the molecule they belong to.
Columns and labels:
Qa-1^b [1] = assay type: binding, mouse; conditions: for Binding of poly-Gly peptides to Qa-1^b (in words): Table 2 in words, 20 μM; for Blocking of / binding to Qa-1^b at 20 μM (in words): 20 μM competitor
sM3 = assay: SPR direct binding of sM3 to immobilized QdmC5; conditions: Fig. 1 B; 0.5 μM sM3, 20 μl at 1 μl/min
sCD1 = assay: SPR direct binding of sCD1 to immobilized QdmC5; conditions: data not shown
Qa-1^b [2] = conditions: previous finding; ref [6]; cited from earlier work
[3] = Solubility of peptides in running buffer / aqueous solvents; assay type: physicochemical
Method in brief: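 Solubility was judged for peptides used as competitors in SPR on a Biacore 2000 at 25°C. The running buffer was Hepes-buffered saline, or 2% DMSO in HBS for the hydrophobic leader peptides. Competitors were at 20 μM (poly-Gly series titrated up to 20 μM), co-injected with 0.5 μM soluble Qa-1b at 1 μl/min for 20 min over immobilized QdmC5.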

[4] = target: QdmC5 peptide (…) (mouse); assay: SPR
[5] = target: QdmC5 peptide (…) (mouse); assay: SPR; remark: listed apart in the source
[6] = target: QdmC5 peptide (…) (mouse); assay: SPR; remark: listed apart in the source
[7] = target: QdmC5 peptide (…) (mouse); assay: SPR; remark: listed apart in the source
[8] = target: soluble Qa-1^b/β2-microglobulin dimer (mouse (C57BL/6) | murine) (UniProt P06339); assay: SPR

- Binding at 200 nM (in words) (Qa-1^b [1]; Fig. 1 D, 0.5 μM sQa-1^b, competitor 200 nM): almost no binding
Molecule: 10-mer: Qdm extended by adding a leucine at position 10 (AMAPRTLLLL)
- Binding relative to the Qdm nonamer at 20 and 2 μM (in words) (Qa-1^b [1]; Fig. 1 D, 0.5 μM sQa-1^b, competitor 20 and 2 μM): decreased binding relative to the nonamer

- Binding of soluble protein to immobilized peptide (in words) (sM3): failed to bind
- Binding of soluble protein to immobilized peptide (in words) (sCD1): failed to bind
Molecule: AMAPCTLLL [QdmC5]

- Blocking of Qa-1^b binding / binding ability over the titration (in words) (Qa-1^b [1]; Fig. 1 D, 0.5 μM sQa-1^b, competitor 200 nM to 20 μM, 1 μl/min for 20 min): completely blocked binding
- Binding to Qa-1^b in 2% DMSO (in words) (Qa-1^b [1]; Fig. 3 B, running buffer 2% DMSO in HBS): bind Qa-1^b
Molecule: AMAPRTLLL [Qdm, reference compound]
- Affinity of binding to Qa-1^b (in words) (Qa-1^b [2]): very high affinity

- Binding of poly-Gly peptides to Qa-1^b (in words) (Qa-1^b [1]): very little binding
Molecule: GMGGGGGLL

- Binding of poly-Gly peptides to Qa-1^b (in words) (Qa-1^b [1]): very little binding
Molecule: GMGGGGLGL

- Blocked binding of sQa-1^b to immobilized QdmC5 peptide (Qa-1^b [1]; highest concentration tested (20 μM)): > 50%
- Blocking activity at 200 nM (in words) (Qa-1^b [1]; titration, 200 nM): none
- Blocking activity at 2 μM (in words) (Qa-1^b [1]; titration, 2 μM): relatively little blocking activity
Molecule: GMGGGGLLL

- Blocking of / binding to Qa-1^b at 20 μM (in words) (Qa-1^b [1]; Fig. 1 D, 0.5 μM sQa-1^b): failed to bind
Molecule: MAPRTLLLL

- Blocking of / binding to Qa-1^b at 20 μM (in words) (Qa-1^b [1]; Fig. 1 D, 0.5 μM sQa-1^b): failed to bind
Molecule: MGAMAPRTL

- Solubility in 2% DMSO in HBS ([3]; 2% DMSO in HBS (SPR running buffer)): remained soluble
- Solubility in aqueous solvents ([3]; aqueous solvents): not soluble in aqueous solvents
Molecule: VMSPTVLLL

- RU, binding in the absence of peptide [4]: 230 RU
- RU, binding in the absence of peptide [5]: 263 RU
- RU, binding in the absence of peptide [6]: 345 RU
- RU, binding in the absence of peptide [7]: 276 RU
Molecule: soluble Qa-1^b/β2-microglobulin dimer (from UniProt P06339 21-357; P01887 21-119) (complex)

- RU of sQa-1^b left on immobilised QdmC5 with 20 μM Qdm [8]: 25 RU
Molecule: AMAPRTLLL [Qdm peptide (…)]

Source: PMC2213384 (The Journal of Experimental Medicine, 1998)
